E coli WT inh = blocks growth of wild type E. coli BW25113 | 20,000 tested, 0.05% active | inhibition, % at 10 µM | E. coli BW25113 growth inhibition, OD600 | AID 552; in the data active = inhibition above about 40%;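 also: bacteria exposed to compound for 20 hours at 37 °C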
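Material: bacterial strain in a whole-cell growth screen; Amount: inoculum from a 1:1000 dilution of a 1.5 h subculture; Buffer or medium: LB plus kanamycin 50 µg/mL; Dosing: one dose, 10 µM final; Times: compound exposure of 20 h at 37 °C; Measured by: absorbance at 615 nm as a measure of bacterial growth.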
Large screens that a line does not name were inactive. Not all results are given here.

Cc1cccc(C)c1NC(=O)CSc1nnc(CCCCCNC(=O)OC(C)(C)C)o1	none
O=c1n(Cc2ccc(Cl)cc2)c2sc3c(c2c2ncnn12)CCCC3	none
Cc1ccc(/C(O)=C2\C(=O)C(=O)N(CCCN(C)C)C2c2ccccn2)cc1 (configuration not stated)	none
COc1ccc2c(c1)C(C)=CC(C)(C)N2C(=O)CSc1nnc(-c2ccc(C)cc2)o1	none
NC(=O)C1(N2CCCCC2)CCN(Cc2ccccc2Cl)CC1	none
O=C(O)c1cccnc1SCCc1ccccc1	none
COc1ccc(S(=O)(=O)NCCSCc2cccs2)cc1	none
O=C(Nc1ccc(O)c(C(=O)O)c1)c1ccc2c(c1)C(=O)N(CC1CCCO1)C2=O (configuration not stated)	none
CCn1ncc(C2=NOC(C(=O)NCc3ccc(Cl)cc3)C2)c1C (configuration not stated)	none
Cc1ccccc1C(=O)Nc1cccc(NC(=O)Cn2cnc3c(=O)n(C)c(=O)n(C)c32)c1	none
CCC(=O)c1cc(F)c(N2CCN(C(=O)Cc3ccccc3)CC2)cc1C	none
Cc1ccc(C(=O)NC(C)(COc2nonc2C)COc2nonc2C)cc1	none
COc1ccc(OC)c(S(=O)(=O)N2CCN(c3c(C)cccc3C)CC2)c1	none
CN(C(=O)COc1cc(=O)n(C)c2ccccc12)c1ccc(Br)cc1	none
O=C(NCc1ccco1)C1CC(=O)N(c2ccc(O)cc2)C1 (configuration not stated)	none
O=C(CCS(=O)(=O)Cc1ccccc1)NCC1CCCO1 (configuration not stated)	none
Cc1cc(C)n2nc[n+](C)c2n1	none
O=C(Nc1ccc(-c2noc(-c3cccs3)n2)cc1)c1cccnc1	none
COC(=O)C(CC(=O)c1ccc(Br)cc1)n1ccnc1 (configuration not stated)	none

Screening results from PubChem BioAssay.
